In the library only some 4.6% were active in any assay of this set; here they are far more common.
CHO parental Ca: signal in parental CHO cells, OX1R antagonist counter-screen; AID 463079; inhibition, % at 5.6 µM; parental CHO-K1, ATP-induced calcium, Fluo-8 fluorescence; 330,000 compounds, 0.63% hits;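 active = inhibition above that plate's mean sample inhibition plus 3 SD, cut at about 26% in these data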;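 note: 0% = ATP-challenged DMSO wells and 100% = DMSO wells without ATP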
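Material: parental CHO cells / Compound: single nominal dose of 5.6 µM per compound / Signal: Fluo-8 fluorescence / Replicates: singlicate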
GPR7 antagonist: human neuropeptides B/W receptor 1 antagonism; AID 1861; inhibition, % at 4.4 µM; GPR7-expressing cells, fluorescence antagonist assay; 290,000 compounds, 1.1% hits; in the data active = inhibition above about 16%, passing the limit was not always enough;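 note: cells stimulated with the agonist NPW; 0% = agonist with vehicle and 100% = vehicle without agonist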
Target sequence (P48145 whole entry, looked up): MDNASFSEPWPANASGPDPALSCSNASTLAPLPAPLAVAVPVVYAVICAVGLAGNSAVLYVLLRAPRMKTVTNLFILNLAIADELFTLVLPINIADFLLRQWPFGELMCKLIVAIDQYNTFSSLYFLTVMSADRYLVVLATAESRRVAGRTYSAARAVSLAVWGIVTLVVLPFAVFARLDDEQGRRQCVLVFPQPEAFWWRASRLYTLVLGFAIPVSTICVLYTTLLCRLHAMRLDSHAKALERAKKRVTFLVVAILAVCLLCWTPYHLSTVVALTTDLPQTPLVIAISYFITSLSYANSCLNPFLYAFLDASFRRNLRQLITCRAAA
OX1R antag-1: OX1R (human) antagonism; O43613; OX1R-expressing cells, FRET antagonist read-out; inhibition, % at 6.6 µM; 330,000 compounds, 1.8% hits; AID 485270; in the data active = inhibition mostly above about 38%, no sharp cut-off; inactive = mostly below about 40%;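 note: 0% = agonist challenge alone and 100% = reference antagonist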
OX1R antag-2: blocks the human orexin 1 receptor. CHO/OX1R cells, Fluo-8 calcium fluorescence, orexin A. O43613. 330,000 compounds, 0.43% hits. inhibition, % at 5 µM;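 active = inhibition above its plate's threshold, mean inhibition of all tested compounds on the plate plus 3 SD, cut at about 37% in these data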;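 note: 0% = orexin A challenge wells and 100% = SB-334867-A antagonist wells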
TAAR1 antagonist: antagonists of human TAAR1; 360,000 compounds, 1.5% hits; AID 624466; inhibition, % at 3 µM; CHO RD-HGA16 TAAR1, Fluo-8 calcium fluorescence, antagonist;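 active = inhibition above a per-plate cutoff, the mean inhibition of test compounds on that plate plus 3 SD, cut at about 49% in these data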;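 note: 0% = DMSO plus EC80 beta-PEA response and 100% = DMSO alone without agonist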
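Material: CHO RD-HGA16 cells bearing hTAAR1; compound dosing: one-point dosing, 3 µM nominal final; schedule: dye loading 75 min at 37 °C, then 30 min room temperature; measured by: calcium fluorescence with Fluo-8; control set: vehicle and agonist controls; replication: n of 1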
TAAR1 ag: agonists of human TAAR1; Q96RJ0; CHO RD-HGA16 TAAR1, Fluo-8 calcium fluorescence; vehicle wells 0%, saturating PEA agonist 100%; activation, % at 3 µM; 360,000 compounds, 0.99% hits; AID 624467;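 active = activation above the mean activation of all test compounds in the run plus 3 SD, cut at about 38% in these data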
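Assay system – CHO-derived RD-HGA16 cells with stable Gα16 and human TAAR1 · Compound dosing – one-point dosing at 3 µM (nominal) · Incubation – 17-24 h seeding, 75 min 37 °C dye, 30 min RT · Measured by – kinetic Fluo-8 calcium fluorescence · Control set – DMSO vehicle as 0%, PEA at EC100 as 100% · Repeats – single well for each compound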
OX1R HTRF confirm: confirmation of human orexin 1 receptor antagonists, HTRF format; AID 492964; OX1R-expressing cells, HTRF antagonist assay; shares compounds with OX1R antag-1; 1,800 compounds, 49% hits; inhibition, % at 6.6 µM; in the data active = inhibition above about 55%;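 note: CHO cells expressing OX1R stimulated with orexin A at about EC80; 0% = agonist challenge alone and 100% = reference antagonist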
CHO-K1 HTRF cnt: counter-screen for OX1R antagonists: effect in parental CHO-K1 cells; shares compounds with OX1R antag-1; HTRF counterscreen; inhibition, % at 6.6 µM; 1,800 compounds, 48% hits; in the data active = inhibition above about 17%;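 note: 0% = agonist challenge with vehicle and 100% = vehicle alone without agonist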
* = called active by the depositor; / = no result shown.

SMILES	CHO parental Ca	GPR7 antagonist	OX1R antag-1	OX1R antag-2	TAAR1 antagonist	TAAR1 ag	OX1R HTRF confirm	CHO-K1 HTRF cnt
C=CCn1c(=N)c(C#N)cc2c(=O)n3ccccc3nc21	-1.6	-12.2	101.9*	-8.6	13.3	3.7	54.7*	77.7*
C=CCn1c(=O)c(C#N)cc2c(=O)n3ccccc3nc21	-5.6	3.6	136.9*	-9.0	-16.8	6.8	43.6	33.9*
COc1ccc(-c2ncn(CCC#N)c2[N+](=O)[O-])cc1	-8.6	1.5	85.3*	-1.8	9.9	2.8	40.5	42.5*
CCOCCCNc1nc2nc3ccc(C)cn3c(=O)c2cc1C(=O)NCC1CCCO1 (centres undefined)	10.6	3.9	111.5*	-9.5	18.4	0.1	44.0	78.2*
CCn1c(/C=C/c2cc[n+](C)cc2)nc2ccccc21	-2.8	-11.9	78.4*	11.1	-6.5	2.4	48.5	58.8*
O=C(O)c1ccc(NC2=C(n3nnc4ccccc43)C(=O)c3ccccc3C2=O)cc1	5.9	-15.6	173.5*	-13.2	-7.6	1.8	53.2	55.9*
CCOC(=O)[C@@H]1[C@H]2COc3ccccc3[C@@H]2N2C(=O)N(c3cccc(Cl)c3)C(=O)[C@@]12C	-3.7	8.0	18.9	-5.3	6.7	3.0	/	/
CN(C)CCC1CCN(c2cc(C#N)c(C#N)cc2[N+](=O)[O-])CC1	-16.2	-11.3	118.4*	-11.1	-12.7	0.7	53.2	53.8*
Cc1ccc(Nc2nc3nonc3[nH]c2=O)cc1C	16.5	12.3	78.2*	17.1	20.6	4.2	33.2	6.8
COc1cc2c(cc1OC)CN(C(=O)CN1C(=O)c3ccc([N+](=O)[O-])cc3C1=O)CC2	-28.8	/	98.4*	-33.6	2.2	1.2	45.1	37.4*
CN1CN=C(NS(=O)(=O)c2ccc([N+](=O)[O-])cc2)NC1	-1.8	-8.6	82.8*	-9.7	-20.9	6.1	32.2	29.7*
Cc1cccc(C(=O)NC2CCN(S(=O)(=O)c3cccc(F)c3)CC2)c1	/	/	/	/	14.3	-0.9	/	/
Cc1ccc(C(C)C)c(OCC(=O)NNC(=O)C(C(C)C)N2C(=O)c3ccccc3C2=O)c1 (centres undefined)	-26.1	-13.4	13.6	-21.9	14.3	14.3	/	/
O=C(N/N=C/c1c[nH]c2ccccc12)c1ccc2c(c1)OCCO2	-6.8	-0.8	13.4	-10.7	-7.5	1.2	/	/
C/C=C/c1ccc2c(c1)O[C@H](CN(C)C(=O)NC1CCCC1)[C@H](C)CN([C@H](C)CO)S2(=O)=O	/	/	/	/	-7.2	-1.1	/	/
C=CCn1c(=N)c(C(=O)NCCCOC)cc2c(=O)n3ccccc3nc21	-15.7	-10.7	136.8*	15.2	-18.8	2.5	56.0*	83.4*
COc1ccc(-c2nn3c(-c4ccccc4)nnc3s2)cc1	-7.3	-8.2	87.0*	19.6	9.4	1.0	88.1*	13.2
C=CCNCCOCCOc1ccc(Cl)cc1C(C)(C)C	-6.3	4.9	7.7	-16.4	2.1	10.6	/	/
O=C(NC(=S)Nc1nc(-c2ccccc2)cs1)c1ccco1	-6.6	-2.7	79.2*	-9.8	41.1	6.0	62.8*	6.5
O=C1C(NS(=O)(=O)c2cccs2)=C(N2CCN(c3cccc(C(F)(F)F)c3)CC2)C(=O)c2ccccc21	-2.1	0.3	45.9	-35.3	11.7	4.1	/	/
CCC(=O)N=c1ccn(C2=Nc3ccccc3NC2=C(C#N)C#N)cc1	-4.0	-9.2	101.5*	-11.8	-38.2	2.2	48.9	36.3*
O=C(Oc1ccc(Br)cc1C(=S)N1CCCCC1)c1cc([N+](=O)[O-])cc([N+](=O)[O-])c1	-6.2	1.9	130.2*	-18.5	/	/	73.3*	69.7*
Cn1c(CSCc2ccccc2)nnc1SCC(=O)Nc1nccs1	2.6	-16.5	19.1	-14.4	10.8	8.4	/	/
COc1ccc(S(=O)(=O)Nc2cccc3c2O[C@H](CN(C)C(=O)NC2CCCCC2)[C@@H](C)CN([C@H](C)CO)C3=O)cc1	-27.4	/	6.3	-23.9	5.0	-1.0	/	/
Cc1ccc2nc3c(cc(C(=O)NCC4CCCO4)c(=N)n3CCCOC(C)C)c(=O)n2c1 (centres undefined)	-6.6	-5.7	82.3*	-14.9	-3.7	8.6	51.3	84.9*
